# Compound activity: PubChem, The Scripps Research Institute Molecular Screening Center
# M5 ag: CHRM5 agonism in calcium assay | P08912 | 360,000 tested, 0.19% active | CHO-K1 hM5 cells, Fluo-8 calcium fluorescence; 0% DMSO wells, 100% maximal acetylcholine response | activation, % at 3 µM;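 active means activation above the run's mean over test compounds plus 3 SD, cut at about 23% in these data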;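 further: signal is peak over basal fluorescence ratio across the kinetic read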
# Target sequence (P08912 whole entry, looked up): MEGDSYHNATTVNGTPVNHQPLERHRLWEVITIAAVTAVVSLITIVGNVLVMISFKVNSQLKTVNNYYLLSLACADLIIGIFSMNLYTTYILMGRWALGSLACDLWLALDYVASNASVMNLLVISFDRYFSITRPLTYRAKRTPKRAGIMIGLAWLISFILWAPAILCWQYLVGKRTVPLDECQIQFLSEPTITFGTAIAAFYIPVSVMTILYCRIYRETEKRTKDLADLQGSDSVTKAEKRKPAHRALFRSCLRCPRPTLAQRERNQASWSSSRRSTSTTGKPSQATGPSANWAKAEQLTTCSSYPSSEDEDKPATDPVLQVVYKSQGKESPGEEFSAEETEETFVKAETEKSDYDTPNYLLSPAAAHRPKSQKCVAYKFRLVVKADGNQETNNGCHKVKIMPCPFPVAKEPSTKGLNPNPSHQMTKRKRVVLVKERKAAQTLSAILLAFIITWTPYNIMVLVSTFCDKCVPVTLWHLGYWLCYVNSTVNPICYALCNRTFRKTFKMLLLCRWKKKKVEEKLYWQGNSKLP
# CHRM4 PAM: positive allosteric modulators of human muscarinic M4 receptor; activation, % at 3 µM; AID 624126; 360,000 tested, 0.4% active; CHO-K1 hM4/Gqi5, Fluo-8 calcium fluorescence, ACh EC20; 0% = ACh EC20, 100% = maximal ACh; P08173;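 active means activation above its plate's cutoff, the mean activation of sample wells plus 3 SD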
# M4 antag: blocks acetylcholine activation of human M4 receptor | P08173 | CHO-hM4 cells, ACh EC80, Fluo-8 calcium fluorescence | inhibition, % at 3 µM | 360,000 tested, 0.73% active | AID 624125;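 active means inhibition above its plate's cutoff, the mean inhibition of sample wells plus 3 SD, cut at about 27% in these data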
# CHRM5 antagonist: blocks acetylcholine activation of human M5 receptor | CHO-hM5 cells, Fluo-8 calcium fluorescence, ACh EC80 | inhibition, % at 3 µM | 360,000 tested, 0.59% active;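 active means inhibition above a per-plate cutoff, the mean of that plate's test compounds plus 3 SD, cut at about 27% in these data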
# M4 ag: CHRM4 agonism in calcium assay; CHO-K1 hM4/Gqi5, Fluo-8 calcium fluorescence; vehicle 0%, full acetylcholine response 100%; activation, % at 3 µM; 360,000 tested, 0.14% active; P08173; AID 624127;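 active means activation above the run mean over all test wells plus 3 SD, cut at about 32% in these data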;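 further: peak over basal fluorescence ratio per well then scaled between controls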
# CHRM5 PAM: positive allosteric modulators of human muscarinic M5 receptor; CHO-K1 hM5, Fluo-8 calcium, ACh EC20 PAM; 0% = ACh EC20, 100% = ACh EC100; activation, % at 3 µM; 360,000 tested, 0.3% active; P08912;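 active means activation above the run cutoff, the mean activation of all test compounds plus 3 SD, cut at about 18% in these data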
#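 system = human M5 receptor in CHO-K1 cells | compound = one concentration, 3 µM final (nominal) | schedule = Post-acetylcholine fluorescence recording 140 s | signal = Fluo-8 calcium dye fluorescence, kinetic read | benchmarks = low control EC20 acetylcholine (0%), high control EC100 acetylcholine (100%) | repeats = singlicate, one well per test compound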
# A number is an active result; 0 = inactive; + = active, no number; ! = not active in a repeat. Rows were chosen to be rich in hits. Some 1.8% of all compounds tested hit in one or more screens of this group.
SMILES,M5 ag,CHRM4 PAM,M4 antag,CHRM5 antagonist,M4 ag,CHRM5 PAM
Clc1ccc(Nc2ccc(NCc3ccccc3)nn2)cc1,0,0,0,0,50,0
CCOc1ccc(S(=O)(=O)N(C)CC(=O)NC2CC2)cc1,0,0,0,0,0,0
CCCCn1c(N)c(N(CCOC)C(=O)CCCc2cccs2)c(=O)[nH]c1=O,0,0,0,0,0,0
Cc1cc(C(=O)NCc2cccnc2)n(-c2ccccc2)n1,0,0,34.8,0,0,0
O=C(Nc1cccc(Br)c1)C1CCCC1,0,14,0,0,0,0
Cc1ccc(S(=O)(=O)NCCSc2nnnn2-c2ccc(C(N)=O)cc2)cc1,0,0,0,0,0,0
Cc1sc2nc(CN(Cc3cccs3)C(=O)NC3CCCCC3)[nH]c(=O)c2c1C,0,0,0,0,0,29
O=C(NNc1ccnc2cc(Cl)ccc12)C1CCCCC1,0,0,0,31.4,0,0
CC(=O)c1ccc(NC(=O)Nc2ccc(Cl)cc2)cc1,0,0,0,0,0,0
O=C(c1ccccc1)c1sc(N2CCCCCC2)nc1-c1ccccc1,0,0,0,0,0,0
C=CCC(CC=C)(NC(=O)c1ccccc1)c1ccccc1,0,0,0,0,0,0
O=C(CCn1cnc(-c2ccccc2)c1-c1ccccc1)N/N=C/c1ccc(O)cc1,0,0,0,0,0,0
CCOC(=O)c1c(-c2ccc(C)o2)csc1NC(=O)COC(=O)c1cccs1,0,0,29,0,0,0
Cc1ccc(NC(=O)COC(=O)CN2CCSC2=O)cc1Cl,0,0,0,0,0,0
COc1cccc(NC(=S)NNC(=O)c2c([N+](=O)[O-])c(C)nn2C)c1,0,34,0,0,0,0
NC(=O)c1ccc[n+](CCC[n+]2cccc(C(N)=O)c2)c1,0,0,0,0,0,0
COc1ccc(N2C(=O)CSC23C(=O)N2c4c(cccc43)C(C)=CC2(C)C)cc1 (centres undefined),0,0,0,0,0,0
CSc1ccc(CN2CCC(Oc3cccc(C(=O)N4CCCC4)c3)CC2)cc1,0,0,55.4,68.7,0,0
O=C(NC1CCN(S(=O)(=O)c2ccc(F)cc2)CC1)c1cccc(F)c1,0,0,0,0,0,0
CCCCCCCn1c2c(c(=N)c3ccccc31)CCC2,0,0,0,27.3,0,0
NC(=O)CC(NC(=O)Cc1cccc2ccccc12)c1ccc(NCCOc2ccccc2)c([N+](=O)[O-])c1 (centres undefined),0,28,0,0,0,0
CCC(=O)N1CCCC(C(=O)NCc2ccc(C(C)C)cc2)CC1 (centres undefined),0,0,0,0,0,0
C#CCOCCOCCOCCNc1nc(N2CCN(C(=O)[C@H](CCC(=O)O)n3cc([C@@H](N)CO)nn3)CC2)nc(N2CCN(C(=O)[C@H](CCC(=O)O)n3cc([C@@H](N)CCSC)nn3)CC2)n1,0,0,0,0,0,0
CC[C@@]1(C(=O)OC)N[C@H](CN(C)S(=O)(=O)c2ccc(C(F)(F)F)cc2)[C@@H]2C(=O)N(C)C(=O)[C@@H]21,0,0,0,0,0,0
CC(C)CNC(=O)NC1(C(F)(F)F)Oc2ccccc2O1,0,0,0,0,0,0
SMILES,M5 ag,CHRM4 PAM,M4 antag,CHRM5 antagonist,M4 ag,CHRM5 PAM
CCc1ccc(-c2nc(CN3CCC(C(=O)N4CCN(c5ccccn5)CC4)CC3)c(C)o2)cc1,0,0,0,0,0,0
O=c1oc2c3c4c(cc2c(C(F)(F)F)c1CCN1CCOCC1)CCCN4CCC3,0,0,29,0,0,0
CN1C(CC(=O)Nc2ccc(Cl)cc2Cl)c2ccccc2CC1(C)C (centres undefined),0,0,29,0,0,0
CNC(=O)c1ccc(NC(=O)CC2SC(N3CCCC3)=NC2=O)cc1 (centres undefined),0,22.1,0,0,0,0
COCCCNC(=O)C1c2ccccc2Oc2ccccc21,0,0,0,0,0,0
Cc1ccc(/C=N/N2CCN(Cc3ccccc3)CC2)o1,0,0,0,0,0,0
Cc1ccc(NC(=S)NCc2cccnc2)cc1,0,15.9,0,0,0,0
CCOC(=O)C1=NN(c2ccccc2)C2C(=O)N(c3ccccc3OC)C(=O)C12 (centres undefined),0,0,0,27.2,0,0
Cc1ccc(S(=O)(=O)NCc2nnnn2-c2ccc(F)cc2)cc1,0,0,0,0,0,0
O=C1CN(C(=O)CN2CCN(S(=O)(=O)c3ccccc3)CC2)c2ccccc2N1,0,0,0,0,0,0
Cc1cccc(NC(=O)COc2ccc(Br)cc2)n1,0,0,0,0,0,33
COc1cc(CNCCc2ccccc2)cc(Cl)c1OCc1ccccc1,0,0,27.3,0,0,0
N#CC(C#N)=C1C=CC=CN1/C(=C\c1ccco1)C(=O)c1ccc(Cl)cc1,0,0,55,0,0,0
Cn1c(SCC(N)=O)nnc1-c1ccc(S(=O)(=O)N2CCCC2)cc1,0,0,0,0,0,0
Cc1ccc(C(C)C)c(OCCCn2ccnc2C)c1,0,0,73,91,0,0
N#Cc1cnn(-c2ccc(F)cc2)c1N,0,0,0,0,0,19.2
Cc1ccc(CCNS(=O)(=O)c2ccc3c(c2)NC(=O)CCS3)cc1,0,0,0,0,0,0
CN1/C(=C/C=C(C#N)C#N)C(C)(C)c2ccccc21,0,0,0,0,0,0
CCOC(=O)N1CCN(c2nc3ccc(C)cc3n3cnnc23)CC1,0,0,0,0,0,0
CC(O)[C@@H](C(=O)N1CCNCC1)n1cc(CCCCN)nn1 (some centres undefined),0,0,0,0,+,0
CC(O)c1nc2ccccc2n1C/C=C/c1ccccc1 (centres undefined),0,0,0,0,0,0
Cc1ccccc1C(=O)NC1CCN(Cc2nnnn2C(C)(C)C)CC1,0,0,0,0,0,0
Cc1ccc(-n2nnnc2CNC(=O)c2ccc3c(c2)OCO3)cc1C,0,0,62.8,0,0,0
COc1ccccc1Cc1c(C2CCCCC2)nc2c3ccccc3ccn12,0,0,0,0,0,18
